In general, IC50 refers to the concentration that gives 50% inhibition. Low values mean inhibition by little substance, high ones a need for much substance.

Experiment [1] has as its system NCI-H460. As to the kind of experiment: Cytotoxicity against human NCI-H460 cells after 72 hrs by XTT assay. The following applies: NCI-H460, 72 h. It counts as functional, cell-based. The method in brief: (§1)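 Cells grown in DMEM with 10% heat-inactivated FBS, 2 mM L-glutamine, penicillin/streptomycin at 37 °C, 5% CO2, and tested Mycoplasma-negative. 1.5 × 10³ cells per well were exposed to compound over 10^-4 to 10^-9 M for 72 h at 37 °C, then read by XTT proliferation assay. Done in triplicate; IC50 is the concentration giving 50% proliferation inhibition versus untreated controls.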
A general note: Tetrazolium dyes change colour on reduction, which living cells bring about.

In experiment [2] the test system is MCF7. Put plainly: Cytotoxicity against human MCF7 cells after 72 hrs by XTT assay. The class given is functional, cell-based. The following applies: MCF7, 72 h. The method in brief: as §1
For experiment [3], the system named is HT-29. As to the kind of experiment: Cytotoxicity against human HT-29 cells after 72 hrs by XTT assay. It counts as functional, cell-based. The following applies: HT-29, 72 h. The method in brief:
as §1

Experiment [4] relates to SF-268. As to the kind of experiment: Cytotoxicity against human SF268 cells after 72 hrs by XTT assay. The class given is functional, cell-based. The following applies: SF-268, 72 h. The method, boiled down: as §1
The subject of experiment [5] is Calf thymus DNA. As to the kind of experiment: Binding affinity to calf thymus DNA assessed as change in melting temperature. The class given is nucleic-acid assay. The following applies: Bos taurus. The method in brief:
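ct-DNA sonicated, filtered (0.45 µm) and held in sodium cacodylate buffer, I = 0.05 mol dm^-3, pH 7.0, at 7.5 × 10^-6 M base pairs. Melting was followed by absorbance at 260 nm versus temperature with increasing ligand, ligand absorbance subtracted and normalised. Tm is the transition midpoint (first-derivative maximum or tangent method). ΔTm = Tm(complex) − Tm(free DNA), averaged over ≥3 runs, error 0.5 °C.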

Bounds are passed on as bounds.

As for `NCCCN1CCN(CCCNc2nnc(Cl)c3cc4ccccc4cc23)CC1`, the IC50 was 8.8 µM in experiment [1], 9.2 µM in experiment [2], 10.5 µM in experiment [3] and 12.6 µM in experiment [4].

Turning to `CCCCCNc1nnc(NCCCCC)c2cc3ccccc3cc12`, the IC50 in experiment [1] is 2.37 µM; in experiment [2], 2.57 µM; in experiment [3], 2.7 µM; in experiment [4], 2.7 µM.

As for `c1ccc(CCNc2nnc(NCCc3ccccc3)c3cc4ccccc4cc23)cc1`, the IC50 in experiment [1] came to 1.83 µM; in experiment [2], 2.57 µM; in experiment [3], 2.95 µM; in experiment [4], 2.63 µM.

Regarding `COc1cccc2c1C(=O)c1c(O)c3c(c(O)c1C2=O)C[C@@](O)(C(=O)CO)C[C@@H]3O[C@H]1C[C@H](N)[C@H](O)[C@H](C)O1` [DOXORUBICIN], the IC50 turned out to be 0.264 µM in experiment [1], 0.324 µM in experiment [2], 0.28 µM in experiment [3] and 0.22 µM in experiment [4]. The Tm in experiment [5] was found to be 20.6 °C.

In the case of `CCCCNc1nnc(NCCCC)c2cc3ccccc3cc12`, the IC50 in experiment [1] came out at 2.03 µM; in experiment [2], 2.47 µM; in experiment [3], 2.35 µM; in experiment [4] it was 2.63 µM.

Consider `Clc1nnc(NCCCN2CCN(CCCNc3nnc(Cl)c4cc5ccccc5cc34)CC2)c2cc3ccccc3cc12`, for which the IC50 in experiment [1] is 0.742 µM; in experiment [2], 0.863 µM; in experiment [3] it was 0.497 µM; in experiment [4], 0.665 µM.

Take `CCCCNc1nnc(Cl)c2cc3ccccc3cc12`: the IC50 was 85.5 µM in experiment [1], more than 100 µM in experiment [2], more than 100 µM in experiment [3] and 88 µM in experiment [4].

The values are drawn from ChEMBL document CHEMBL1177671, “Synthesis and cytotoxic activity of a new potential DNA bisintercalator: 1,4-Bis{3-[N-(4-chlorobenzo[g]phthalazin-1-yl)aminopropyl]}piperazine” (Bioorg Med Chem, 2010).
